Data on eleven molecules can be found in article PMC10896134 (Pharmaceutical Biology, 2024).

Where only a bound is given, the exact number is not on record here.

What all share (assay): Antiproliferation assay
Common to all, as to type: cell-based

The subject of one assay is A549. Particulars: Homo sapiens, A549, 24 h, read-out: IC50 = mean ± SD, A549. The essentials:
(§1)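 Cell lines were grown at 37 °C under 5% CO2 in their own media: A549 in DMEM/F12, H446 in RPMI 1640, and HeLa, MCF-7, L02 and BEAS-2B in high-glucose DMEM with L-glutamine, with 10% FBS and penicillin/streptomycin. Cells were seeded in 96-well plates and exposed to test compounds or reference agents at 37 °C for 24 h. CCK-8 was added for 2 h and absorbance read at 450 nm.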

The test system of the next assay is H446. Particulars: Homo sapiens, NCI-H446, 24 h, read-out: IC50 = mean ± SD, H446. The essentials: as §1
The subject of another assay is BEAS-2B. Particulars: Homo sapiens, 24 h, read-out: IC50 = mean ± SD, BEAS-2B. The gist of the method:
as §1

A further assay deals with L02. Particulars: Homo sapiens, L02, 24 h, read-out: IC50 = mean ± SD, L02. The essentials: as §1
Another assay has as its system Hela. Particulars: Homo sapiens, 24 h, read-out: IC50 = mean ± SD, Hela. The essentials: as §1
Another assay concerns MCF-7. Particulars: Homo sapiens, MCF7, 24 h, read-out: IC50 = mean ± SD, MCF-7. The essentials: as §1

Consider `COc1cc([C@@H]2c3cc4c(cc3[C@H](OC(=O)CCCc3ccc(NS(=O)(=O)c5cccc([N+](=O)[O-])c5)cc3)[C@H]3COC(=O)[C@H]23)OCO4)cc(OC)c1OC` [Compound E13, (5R,5aR,8aR,9R)-8-oxo-9-(3,4,5-trimethoxyphenyl)-5,5a,6,8,8a,9-hexahydrofuro [3′,4′:6,7]naphtho[2,3-d][1,3]dioxol-5-yl4-(4-((3-nitrophenyl)sulfonamido)phenyl)butanoate], for which the IC50 – broadly, the midpoint of a concentration-inhibition curve – with A549 is 4.94 ± 0.42 µM; in the assay on H446, 9.92 ± 0.92 µM; with BEAS-2B, more than 100 µM; in the assay on L02, 48.1 ± 1.09 µM; in the assay with Hela, 51.3 ± 1.15 µM; in the assay on MCF-7, 42 ± 1.35 µM.
`COc1cc([C@@H]2c3cc4c(cc3[C@H](OC(=O)CCCc3ccc(NS(=O)(=O)c5cccc(F)c5)cc3)[C@H]3COC(=O)[C@H]23)OCO4)cc(OC)c1OC` [Compound E6, (5R,5aR,8aR,9R)-8-oxo-9-(3,4,5-trimethoxyphenyl)-5,5a,6,8,8a,9-hexahydrofuro [3′,4′:6,7]naphtho[2,3-d][1,3]dioxol-5-yl4-(4-((3-fluorophenyl)sulfonamido)phenyl)butanoate]: the IC50 is 1.08 ± 0.32 µM in the assay on A549; 6.07 ± 0.25 µM in the assay on H446; 94.3 ± 2.66 µM in the assay with BEAS-2B; more than 100 µM with L02; 12.7 ± 0.69 µM with Hela; 25.9 ± 1.34 µM with MCF-7.
With `CCCc1ccc(S(=O)(=O)Nc2ccc(CCCC(=O)O[C@H]3c4cc5c(cc4[C@@H](c4cc(OC)c(OC)c(OC)c4)[C@H]4C(=O)OC[C@@H]43)OCO5)cc2)cc1` [Compound E3, (5R,5aR,8aR,9R)-8-oxo-9-(3,4,5-trimethoxyphenyl)-5,5a,6,8,8a,9-hexahydrofuro [3′,4′:6,7]naphtho[2,3-d][1,3]dioxol-5-yl4-(4-((4-propylphenyl)sulfonamido)phenyl)butanoate], the IC50 in the assay on A549 was 17.8 ± 1.11 µM; with H446, 11 ± 0.47 µM; in the assay on BEAS-2B, 73.6 ± 1.35 µM; in the assay with L02 it was more than 100 µM; with Hela it was 39.2 ± 0.56 µM; with MCF-7 it was 18.7 ± 0.95 µM.
As for `COc1cc([C@@H]2c3cc4c(cc3[C@H](OC(=O)CCCc3ccc(NS(=O)(=O)c5ccc(C)cc5)cc3)[C@H]3COC(=O)[C@H]23)OCO4)cc(OC)c1OC` [Compound E12, (5R,5aR,8aR,9R)-8-oxo-9-(3,4,5-trimethoxyphenyl)-5,5a,6,8,8a,9-hexahydrofuro [3′,4′:6,7]naphtho[2,3-d][1,3]dioxol-5-yl4-(4-((4-methylphenyl)sulfonamido)phenyl)butanoate], the IC50 was 27 ± 1.33 µM in the assay on A549; 27.2 ± 2.06 µM with H446; 79.3 ± 1.07 µM in the assay on BEAS-2B; more than 100 µM in the assay on L02; 36.1 ± 1.49 µM in the assay with Hela; 36.8 ± 0.56 µM with MCF-7.
Turning to `COc1cc([C@@H]2c3cc4c(cc3[C@H](OC(=O)CCCc3ccc(NS(=O)(=O)c5ccc(Br)cc5)cc3)[C@H]3COC(=O)[C@H]23)OCO4)cc(OC)c1OC` [Compound E4, (5R,5aR,8aR,9R)-8-oxo-9-(3,4,5-trimethoxyphenyl)-5,5a,6,8,8a,9-hexahydrofuro [3′,4′:6,7]naphtho[2,3-d][1,3]dioxol-5-yl4-(4-((4-bromophenyl)sulfonamido)phenyl)butanoate], the IC50 was 2.57 ± 0.98 µM in the assay with A549; 17.4 ± 0.95 µM in the assay with H446; more than 100 µM with BEAS-2B; more than 100 µM in the assay on L02; 18.4 ± 0.22 µM with Hela; 70.91 ± 0.47 µM with MCF-7.
With `COc1cc([C@@H]2c3cc4c(cc3[C@H](OC(=O)CCCc3ccc(NS(=O)(=O)c5c(F)cccc5F)cc3)[C@H]3COC(=O)[C@H]23)OCO4)cc(OC)c1OC` [Compound E10, (5R,5aR,8aR,9R)-8-oxo-9-(3,4,5-trimethoxyphenyl)-5,5a,6,8,8a,9-hexahydrofuro [3′,4′:6,7]naphtho[2,3-d][1,3]dioxol-5-yl4-(4-((2,6-difluorophenyl)sulfonamido)phenyl)butanoate], the IC50 in the assay with A549 is 0.95 ± 0.22 µM; in the assay on H446, 7.28 ± 0.96 µM; with BEAS-2B, more than 100 µM; with L02, more than 100 µM; with Hela, 27.5 ± 2.54 µM; in the assay with MCF-7, 8.4 ± 0.79 µM.
As to `COc1cc([C@@H]2c3cc4c(cc3[C@H](OC(=O)CCCc3ccc(NS(=O)(=O)c5ccc(C(F)(F)F)cc5)cc3)[C@H]3COC(=O)[C@H]23)OCO4)cc(OC)c1OC` [Compound E8, (5R,5aR,8aR,9R)-8-oxo-9-(3,4,5-trimethoxyphenyl)-5,5a,6,8,8a,9-hexahydrofuro [3′,4′:6,7]naphtho[2,3-d][1,3]dioxol-5-yl4-(4-((4-(trifluoromethyl)phenyl)sulfonamido)phenyl)butanoate], the IC50 in the assay with A549 is 19.5 ± 1.09 µM; in the assay on H446, 29.18 ± 0.29 µM; in the assay with BEAS-2B, more than 100 µM; in the assay with L02 it was more than 100 µM; in the assay with Hela, 51.8 ± 1.27 µM; with MCF-7, 21.2 ± 0.52 µM.
As to `COc1cc([C@@H]2c3cc4c(cc3[C@H](OC(=O)CCCc3ccc(NS(=O)(=O)c5ccccc5F)cc3)[C@H]3COC(=O)[C@H]23)OCO4)cc(OC)c1OC` [Compound E7, (5R,5aR,8aR,9R)-8-oxo-9-(3,4,5-trimethoxyphenyl)-5,5a,6,8,8a,9-hexahydrofuro [3′,4′:6,7]naphtho[2,3-d][1,3]dioxol-5-yl4-(4-((2-fluorophenyl)sulfonamido)phenyl)butanoate], the IC50 with A549 was 20.2 ± 0.79 µM; in the assay with H446 it was more than 100 µM; in the assay on BEAS-2B it was more than 100 µM; in the assay on L02 it was more than 100 µM; in the assay with Hela, 13.6 ± 0.71 µM; in the assay with MCF-7 it was 18.9 ± 0.81 µM.
As to `COc1cc([C@@H]2c3cc4c(cc3[C@H](OC(=O)CCCc3ccc(NS(=O)(=O)c5ccc(F)cc5F)cc3)[C@H]3COC(=O)[C@H]23)OCO4)cc(OC)c1OC` [Compound E9, (5R,5aR,8aR,9R)-8-oxo-9-(3,4,5-trimethoxyphenyl)-5,5a,6,8,8a,9-hexahydrofuro [3′,4′:6,7]naphtho[2,3-d][1,3]dioxol-5-yl4-(4-((2,4-difluorophenyl)sulfonamido)phenyl)butanoate], the IC50 in the assay on A549 was 0.55 ± 0.17 µM; in the assay on H446 it was 9.27 ± 0.74 µM; in the assay with BEAS-2B it was 99.3 ± 3.53 µM; in the assay on L02 it was more than 100 µM; in the assay with Hela it was 62 ± 1.58 µM; with MCF-7 it was 4.97 ± 0.53 µM.
Turning to `COc1cc([C@@H]2c3cc4c(cc3[C@H](OC(=O)CCCc3ccc(NS(=O)(=O)c5ccccc5)cc3)[C@H]3COC(=O)[C@H]23)OCO4)cc(OC)c1OC` [Compound E1, (5R,5aR,8aR,9R)-8-oxo-9-(3,4,5-trimethoxyphenyl)-5,5a,6,8,8a,9-hexahydrofuro [3′,4′:6,7]naphtho[2,3-d][1,3]dioxol-5-yl 4-(4-(phenylsulfonamido)phenyl)butanoate], the IC50 in the assay with A549 was 2.73 ± 0.36 µM; in the assay with H446, 22.9 ± 1.33 µM; in the assay on BEAS-2B, 83.6 ± 1.85 µM; in the assay with L02, more than 100 µM; in the assay with Hela it was more than 100 µM; with MCF-7, 25 ± 1.11 µM.
As to `COc1cc([C@@H]2c3cc4c(cc3[C@H](OC(=O)CCCc3ccc(NS(=O)(=O)c5ccccc5[N+](=O)[O-])cc3)[C@H]3COC(=O)[C@H]23)OCO4)cc(OC)c1OC` [Compound E11, (5R,5aR,8aR,9R)-8-oxo-9-(3,4,5-trimethoxyphenyl)-5,5a,6,8,8a,9-hexahydrofuro [3′,4′:6,7]naphtho[2,3-d][1,3]dioxol-5-yl4-(4-((2-nitrophenyl)sulfonamido)phenyl)butanoate], the IC50 was 27.8 ± 1.51 µM with A549; 10.5 ± 2.08 µM in the assay with H446; more than 100 µM in the assay with BEAS-2B; more than 100 µM with L02; 46.7 ± 2.04 µM with Hela; 8.07 ± 0.63 µM in the assay on MCF-7.
